According to article PMC7847313 (Journal of natural products, 2018):
Where two headings read alike, the source gives them in different places. *1 amine or outer side, *2 acyl side, *3 side chain or, on linkers, in order; H or OH if unused. Where a SMILES comes first, the peptide text is derived from it. Bridges are numbered along the chain shown (N, C = ends). [ ]: non-standard residue; d: D form. The star is where a group is joined. Ahp(3S,6R)alloIle = CC[C@@H](C)[C@@H](C(=O)[*:2])N1C(=O)[C@@H](N[*:1])CC[C@H]1O; Propanoyl(2R-OMe,3-OSO3H) = CO[C@H](COS(=O)(=O)O)C(=O)*; NMeTyr(3-Br,OMe) = CN[C@@H](Cc1ccc(OC)c(Br)c1)C(=O)O; Cit = NC(=O)NCCC[C@H](N)C(=O)O; Butyryl = CCCC(=O)*

Key:
[1] = tested on: NCI-H460 lung cancer cells; conditions: cited from earlier work
[2] = target: T1, chymotrypsin (Bos taurus, UniProt P00766); conditions: cited from earlier work
[3] = tested on: neuro-2a neuroblastoma cells; conditions: read-out: IC50 neuro-2a neuroblastoma cells; cited from earlier work
[4] = target: T1, chymotrypsin; experiment: Chymotrypsin assay; format: biochemical
How it was run: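 Enzyme (4 units/mL, in cold 1 mM HCl) and BTEE (1.18 mM) in 80 mM Tris-HCl, pH 7.8, made fresh. BTEE, buffer, CaCl2 and test compound (MeOH dilution series; MeOH blank) were equilibrated at 25 °C, then enzyme added last. A256 followed continuously: 3 min uninhibited, 30 s intervals with inhibitor. Activity in BTEE units/mL; IC50 by nonlinear regression.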

[5] = cited from earlier work
[6] = tested on: Vibrio cholerae secreted serine protease activity; conditions: as low as in cultures of T2S mutants, averaged; cited from earlier work

Structure (SMILES): CCCC(=O)N[C@H](CCC(N)=O)C(=O)N[C@@H]1C(=O)N[C@@H](CCCNC(N)=O)C(=O)N[C@H]2CC[C@@H](O)N(C2=O)[C@@H]([C@H](C)CC)C(=O)N(C)[C@@H](Cc2ccc(OC)c(Br)c2)C(=O)N[C@@H](C(C)C)C(=O)O[C@@H]1C [symplocamide A] (Butyryl-[dQ]T[Cit][Ahp(3S,6R)alloIle][NMeTyr(3-Br,OMe)]V; ester 2-C)
- cytotoxicity to NCI-H460 lung cancer cells [1]: remarkably cytotoxic
- IC50 ([1]; read-out: IC50 NCI-H460 lung cancer cells): 0.04 µM
- selectivity chymotrypsin over trypsin [2]: greater selectivity for chymotrypsin over trypsin
- IC50 [3]: 0.029 µM

Structure (SMILES): CC[C@@H](C)[C@H]1C(=O)N(C)[C@@H](Cc2ccc(OC)c(Br)c2)C(=O)N[C@@H]([C@@H](C)CC)C(=O)O[C@H](C)[C@H](NC(=O)[C@H](NC(=O)[C@@H](COS(=O)(=O)O)OC)C(C)C)C(=O)N[C@@H](CCCCN)C(=O)N[C@H]2CC[C@@H](O)N1C2=O [Jizanpeptin B (2), Jizanpeptin B]
- IC50 [4]: > 10 µM

Structure (SMILES): C/C=C1\NC(=O)[C@@H](NC(=O)[C@H](CCc2ccc(O)cc2)NC(=O)[C@H](C)NC(=O)[C@H](O)COS(=O)(=O)O)[C@@H](C)OC(=O)[C@H](C(C)C)NC(=O)[C@H](Cc2ccc(O)cc2)N(C)C(=O)[C@H](Cc2ccccc2)N2C(=O)[C@H](CC[C@H]2O)NC1=O [lyngbyastatin 4]
- cytotoxicity ([5]; terminal Gac-sulfate): no cytotoxicity

Structure (SMILES): CC(=O)N[C@@H](CC(C)C)C(=O)N[C@@H](CC(C)C)C(=O)N[C@H](C=O)CCCNC(=N)N [leupeptin]
- reduction in fluorescence, positive control [6]: 93%

Structure (SMILES): CC[C@@H](C)[C@H]1C(=O)N(C)[C@@H](Cc2ccc(OC)c(Br)c2)C(=O)N[C@@H]([C@@H](C)CC)C(=O)O[C@H](C)[C@H](NC(=O)[C@@H](NC(=O)[C@@H](COS(=O)(=O)O)OC)C(C)C)C(=O)N[C@@H](CCCCN)C(=O)N[C@H]2CC[C@@H](O)N1C2=O [Jizanpeptin C (3), Jizanpeptin C]
- efficacy as a chymotrypsin inhibitor ([4]; standardized assay conditions, up to 10 μM): full efficacy

Structure (SMILES): CC[C@@H](C)[C@H]1C(=O)N(C)[C@@H](Cc2ccc(OC)c(Br)c2)C(=O)N[C@@H]([C@@H](C)CC)C(=O)O[C@H](C)[C@H](NC(=O)[C@H](NC(=O)[C@H](O)COS(=O)(=O)O)C(C)C)C(=O)N[C@@H](CCCCN)C(=O)N[C@H]2CC[C@@H](O)N1C2=O [Jizanpeptin A (1), Jizanpeptin A]
- IC50 [4]: > 10 µM

Structure (SMILES): CC[C@@H](C)[C@H]1C(=O)N(C)[C@@H](Cc2ccc(OC)c(Br)c2)C(=O)N[C@@H]([C@@H](C)CC)C(=O)O[C@H](C)[C@H](NC(=O)[C@H](NC(=O)[C@@H](COS(=O)(=O)O)OC)C(C)C)C(=O)N[C@@H](CCCNC(=N)N)C(=O)N[C@H]2CC[C@@H](O)N1C2=O [Jizanpeptin E (5), Jizanpeptin E]
- IC50 [4]: > 10 µM

Structure (SMILES): CC[C@@H](C)[C@H]1C(=O)N(C)[C@@H](Cc2ccc(OC)c(Br)c2)C(=O)N[C@@H]([C@@H](C)CC)C(=O)O[C@H](C)[C@H](NC(=O)[C@@H](NC(=O)[C@@H](COS(=O)(=O)O)OC)[C@@H](C)CC)C(=O)N[C@@H](CCCCN)C(=O)N[C@H]2CC[C@@H](O)N1C2=O [Jizanpeptin D (4), Jizanpeptin D] ({Propanoyl(2R-OMe,3-OSO3H)}-ITK[Ahp(3S,6R)alloIle][NMeTyr(3-Br,OMe)]I; ester 2-C)
- IC50 [4]: > 10 µM

Structure (SMILES): C/C=C1/NC(=O)C(NC(=O)C(NC(=O)C(CO)OC)C(C)C)C(C)OC(=O)C(C(C)C)NC(=O)C(Cc2ccccc2)N(C)C(=O)C(Cc2ccccc2)N2C(=O)C(CCC2O)NC1=O (stereo not drawn) [dolastatin 13]
- cytotoxicity ([5]; terminal Gac): nanomolar cytotoxicity
